Assay results reported in ChEMBL document CHEMBL3596156, “Synthesis and bioevaluation of heterocyclic derivatives of Cleistanthin-A” (Bioorg Med Chem, 2015).
The source made the active and inactive calls. No cut-off for these calls is given here.

Experiments:
[1] = system: WRL68; experiment: Cytotoxicity against human WRL68 cells assessed as inhibition of cell proliferation after 72 hrs by MTT assay; type: cell-based; conditions: WRL68, 72 h
How it was run: (§1)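 MTT antiproliferation screen across HCT-116, HepG2, A549 and HeLa tumour lines, with WRL-68 normal cells run in parallel.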

[2] = system: HepG2; experiment: Cytotoxicity against human HepG2 cells assessed as inhibition of cell proliferation after 72 hrs by MTT assay; type: functional, cell-based; conditions: HepG2, 72 h; how it was run: as §1
[3] = system: A549; experiment: Cytotoxicity against human A549 cells assessed as inhibition of cell proliferation after 72 hrs by MTT assay; type: functional, cell-based; conditions: A549, 72 h; how it was run: as §1
[4] = system: HCT-116; experiment: Cytotoxicity against human HCT116 cells assessed as inhibition of cell proliferation after 72 hrs by MTT assay; type: functional, cell-based; conditions: HCT-116, 72 h; how it was run: as §1
[5] = system: HeLa; experiment: Cytotoxicity against human HeLa cells assessed as inhibition of cell proliferation after 72 hrs by MTT assay; type: functional, cell-based; how it was run: as §1
[6] = system: HepG2; experiment: Inhibition of V-ATPase in human HepG2 cells assessed as decrease in lysosomal pH at 60 nM after 48 hrs by LysoTracker Red staining-based confocal microscopic analysis relative to control; type: cell-based
How it was run: (§2)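 HepG2 cells stained with LysoTracker Red (pH-sensitive dye), then loaded sequentially with the agent. Test concentrations were 0, 15, 30 or 60 nM; diphyllin was used at 1 µM as positive control. Cells were exposed for 48 h, and lysosomal acidity was judged by red fluorescence on confocal microscopy versus untreated cells.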

[7] = system: HepG2; experiment: Inhibition of V-ATPase in human HepG2 cells assessed as release of phosphate at 30 nM after 48 hrs by colorimetric assay relative to control; values are per cent of control
[8] = system: HepG2; experiment: Inhibition of V-ATPase in human HepG2 cells assessed as release of phosphate at 60 nM after 48 hrs by colorimetric assay relative to control; values are per cent of control
[9] = system: HepG2; experiment: Inhibition of V-ATPase in human HepG2 cells assessed as decrease in cytosolic pH at 15 to 60 nM after 24 to 48 hrs by BCECF-AM probe-based spectrofluorophotometric analysis; type: cell-based
[10] = system: HepG2; experiment: Cytotoxicity against human HepG2 cells assessed as inhibition of cell viability at 15 to 60 nM after 24 to 72 hrs by MTT assay; type: functional, cell-based
How it was run: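 HepG2 cells exposed to 0, 15, 30 or 60 nM for 24, 48 and 72 h; viability read by MTT.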

[11] = system: HepG2; experiment: Inhibition of V-ATPase in human HepG2 cells assessed as decrease in lysosomal pH at 1 uM after 48 hrs by LysoTracker Red staining-based confocal microscopic analysis relative to control; type: cell-based; how it was run: as §2
[12] = system: HepG2; experiment: Inhibition of V-ATPase in human HepG2 cells assessed as release of phosphate at 15 to 60 nM after 48 hrs by colorimetric assay; type: cell-based
How it was run: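 HepG2 cells treated 48 h with 0, 15, 30 or 60 nM, diphyllin as positive control. V-ATPase activity then measured using a commercial V-ATPase activity assay kit.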

Structure (SMILES)	IC50 [1]	IC50 [2]	IC50 [3]	IC50 [4]	IC50 [5]	inhibition [6]	level, % of control [7]	level, % of control [8]	inhibition [9]	inhibition [10]	inhibition [11]	inhibition [12]
COc1cc2c(O[C@@H]3OC[C@@H](OC)[C@H](OC)[C@H]3OCCCCCCN3CCN(CCO)CC3)c3c(c(-c4ccc5c(c4)OCO5)c2cc1OC)C(=O)OC3	> 0.2 µM	0.033 µM	0.019 µM	0.023 µM	0.025 µM	–	–	–	–	–	–	–
COc1cc2c(O[C@@H]3OC[C@@H](OC)[C@H](OC)[C@H]3OCCCCCCCN3CCN(C)CC3)c3c(c(-c4ccc5c(c4)OCO5)c2cc1OC)C(=O)OC3	> 0.2 µM	0.041 µM	0.023 µM	0.027 µM	0.051 µM	–	–	–	–	–	–	–
COc1cc2c(O[C@@H]3OC[C@@H](OC)[C@H](OC)[C@H]3OCCCCCCN3CCOCC3)c3c(c(-c4ccc5c(c4)OCO5)c2cc1OC)C(=O)OC3	> 0.2 µM	0.03 µM	0.026 µM	0.021 µM	0.02 µM	Active	62%	56%	Active	Active	–	–
COc1cc2c(O[C@@H]3OC[C@@H](OC)[C@H](OC)[C@H]3O)c3c(c(-c4ccc5c(c4)OCO5)c2cc1OC)C(=O)OC3 [CLEISTANTHIN]	> 0.2 µM	0.008 µM	0.004 µM	0.001 µM	0.019 µM	–	–	–	–	–	–	–
COc1cc2c(O[C@@H]3OC[C@@H](OC)[C@H](OC)[C@H]3OCCCCCCCCN3CCOCC3)c3c(c(-c4ccc5c(c4)OCO5)c2cc1OC)C(=O)OC3	> 0.2 µM	0.026 µM	0.026 µM	0.025 µM	0.045 µM	–	–	–	–	–	–	–
COc1cc2c(O[C@@H]3OC[C@@H](OC)[C@H](OC)[C@H]3OCCCCCCCCN3CCC(O)CC3)c3c(c(-c4ccc5c(c4)OCO5)c2cc1OC)C(=O)OC3	> 0.2 µM	> 0.2 µM	0.026 µM	0.012 µM	0.1 µM	–	–	–	–	–	–	–
COc1cc2c(O[C@@H]3OC[C@@H](OC)[C@H](OC)[C@H]3OCCCCCCCCN3CCCCC3)c3c(c(-c4ccc5c(c4)OCO5)c2cc1OC)C(=O)OC3	> 0.2 µM	0.052 µM	> 0.2 µM	0.015 µM	> 0.2 µM	–	–	–	–	–	–	–
COc1cc2c(O[C@@H]3OC[C@@H](OC)[C@H](OC)[C@H]3OCCCCCCN3CCC(O)CC3)c3c(c(-c4ccc5c(c4)OCO5)c2cc1OC)C(=O)OC3	> 0.2 µM	0.03 µM	0.023 µM	0.022 µM	0.032 µM	–	–	–	–	–	–	–
COc1cc2c(O[C@@H]3OC[C@@H](OC)[C@H](OC)[C@H]3OCCCCCCCN3CCOCC3)c3c(c(-c4ccc5c(c4)OCO5)c2cc1OC)C(=O)OC3	> 0.2 µM	0.043 µM	0.023 µM	0.028 µM	0.028 µM	–	–	–	–	–	–	–
COc1cc2c(O[C@@H]3OC[C@@H](OC)[C@H](OC)[C@H]3OCCCCCCCN3CCN(CCO)CC3)c3c(c(-c4ccc5c(c4)OCO5)c2cc1OC)C(=O)OC3	> 0.2 µM	> 0.2 µM	> 0.2 µM	0.029 µM	> 0.2 µM	–	–	–	–	–	–	–
COc1cc2c(O[C@@H]3OC[C@@H](OC)[C@H](OC)[C@H]3OCCCCCCN3CCN(C)CC3)c3c(c(-c4ccc5c(c4)OCO5)c2cc1OC)C(=O)OC3	> 0.2 µM	0.039 µM	0.036 µM	0.032 µM	0.032 µM	–	–	–	–	–	–	–
COc1cc2c(O)c3c(c(-c4ccc5c(c4)OCO5)c2cc1OC)C(=O)OC3	–	–	–	–	–	–	–	–	–	–	Active	Active
COc1cc2c(O[C@@H]3OC[C@@H](OC)[C@H](OC)[C@H]3OCCCCCCCCN3CCN(C)CC3)c3c(c(-c4ccc5c(c4)OCO5)c2cc1OC)C(=O)OC3	> 0.2 µM	0.039 µM	0.025 µM	0.011 µM	0.091 µM	–	–	–	–	–	–	–
COc1cc2c(O[C@@H]3OC[C@@H](OC)[C@H](OC)[C@H]3OCCCCCCCN3CCC(O)CC3)c3c(c(-c4ccc5c(c4)OCO5)c2cc1OC)C(=O)OC3	> 0.2 µM	> 0.2 µM	> 0.2 µM	0.073 µM	> 0.2 µM	–	–	–	–	–	–	–
COc1cc2c(O[C@@H]3OC[C@@H](OC)[C@H](OC)[C@H]3OCCCCCCCCN3CCN(CCO)CC3)c3c(c(-c4ccc5c(c4)OCO5)c2cc1OC)C(=O)OC3	> 0.2 µM	0.025 µM	0.029 µM	0.027 µM	0.055 µM	–	–	–	–	–	–	–
COc1cc2c(O[C@@H]3OC[C@@H](OC)[C@H](OC)[C@H]3OCCCCCCN3CCCCC3)c3c(c(-c4ccc5c(c4)OCO5)c2cc1OC)C(=O)OC3	> 0.2 µM	0.034 µM	0.026 µM	0.023 µM	0.036 µM	–	–	–	–	–	–	–
